Measurements from ChEMBL document CHEMBL3352696, “Selective immunoproteasome inhibitors with non-peptide scaffolds identified from structure-based virtual screening” (Bioorg Med Chem Lett, 2014).
Residues, ends and D or L forms follow the SMILES beside them. *: point of attachment. Fmoc = O=C(OCC1c2ccccc2-c2ccccc21)*

Key:
Proteasome = test: Inhibition of chymotrypsin-like activity of constitutive proteasome (unknown origin) using Suc-LLVY-AMC as substrate at 5 uM after 90 mins by fluorescence assay; format: subcellular; conditions: Homo sapiens
Procedure, shortened: (§1)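 Purified human 20S immunoproteasome or constitutive proteasome, 2-fold diluted in 20 mM Tris/Cl pH 8.0, 0.5 mM EDTA, 0.035% SDS, at 50 ng/well. The enzyme was preincubated with compound (5 µM, from DMSO) for 90 min at room temperature. Then 100 µM Suc-LLVY-AMC was added and AMC fluorescence (Ex 360/Em 460) was read for 90 min. […] Run in triplicate.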

Homo sapiens [1] = organism: Homo sapiens; test: Inhibition of chymotrypsin-like activity of human 20S immunoproteasome using Suc-LLVY-AMC as substrate at 5 uM after 90 mins by fluorescence assay; procedure, shortened: as §1
[2] = Inhibition of chymotrypsin-like activity of human 20S immunoproteasome using Suc-LLVY-AMC as substrate after 90 mins by fluorescence assay
Homo sapiens [3] = organism: Homo sapiens; test: Inhibition of chymotrypsin-like activity of human 20S immunoproteasome using Suc-LLVY-AMC as substrate at 1 uM after 90 mins by fluorescence assay

Structure (SMILES) | inhibition (Proteasome) [%] | inhibition (Homo sapiens [1]) [%] | IC50 [2] [µM] | inhibition (Homo sapiens [3]) [%]
CCCCc1ccc2nc(-c3ccc(OC)cc3)cc(C(=O)NC[C@@H](C)C(=O)N3CCC[C@@H]3CO)c2c1 | 2 | 21 | – | –
Cc1ccc(-c2cc(C(=O)NC[C@@H]3CCCO3)c3cc(CNS(=O)(=O)c4cccc(Cl)c4)ccc3n2)o1 | 20 | 85 | 1.7 | –
Cc1cccc(Nc2ccccc2C(=O)N[C@H](CC[S@+](C)[O-])C(=O)N[C@H](C)c2ccc(F)cc2)c1C | 33 | 31 | – | –
CCC[C@H]1C[C@H](C(=O)N[C@@H]([C@@H]2O[C@H](SC)[C@@H](O)[C@@H](O)[C@@H]2O)[C@@H](C)O)N(C)C1 | 2 | 36 | 22 | –
CC[C@@H](NC(=O)[C@@H](CC(C)C)NC(=O)OCc1ccccc1)C(=O)C(=O)NCCCN1CCOCC1 | 6 | 14 | – | –
CC[C@H](C)[C@H](NC(=O)[C@H]([C@@H](C)CC)N(C)C(C)=O)C(=O)N[C@H](C(=O)N[C@@H](CC(C)C)C(=O)[C@@]1(C)CO1)[C@@H](C)O | – | – | – | 100

Next, values leading:

inhibition (Proteasome) [%] | inhibition (Homo sapiens [1]) [%] | IC50 [2] [µM] | inhibition (Homo sapiens [3]) [%] | Structure (SMILES)
14 | 13 | – | – | O=C(C[C@@H]1CCN(CC2CC2)C[C@@H]1[C@H]1CC(c2ccccc2Cl)=NO1)NCCc1ccccn1
15 | 62 | 4.9 | – | Cc1ccc(CSC[C@@H](NC(=O)c2cc(-c3ccccc3)nc3ccccc23)C(=O)NCCCN2CCCC2=O)cc1
24 | 35 | – | – | NC(=O)CC[C@H](NC(=O)[C@H](Cc1cnc[nH]1)NC(=O)OCC1c2ccccc2-c2ccccc21)C(=O)N1CCC[C@H]1C(=O)O (Fmoc-His-Gln-Pro-OH)
16 | 25 | – | – | O=C1CN(/N=C/c2ccc(-c3ccc(Cl)cc3)o2)C(=O)N1CCCCN1CCN(C[C@@H](O)c2ccccc2)CC1
